TRPC6 inh = mouse TRPC6 channel inhibitors, primary screen, cell-based, HEK293, membrane potential dye; Short transient receptor potential channel 6 (Mus musculus), Q61143; 310,000 tested, 1.1% active; AID 2553, 2010; B-score at 10 µM; ACh-evoked depolarization; active compounds read low;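 active means B-score under library mean minus 3 SD, initial fluorescence not abnormally high, positive integrated signal ratio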;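 further: B-score derived from integrated fluorescence ratio over the kinetic read; more negative B-score means stronger inhibition of depolarization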
Target sequence (Q61143 whole entry, looked up): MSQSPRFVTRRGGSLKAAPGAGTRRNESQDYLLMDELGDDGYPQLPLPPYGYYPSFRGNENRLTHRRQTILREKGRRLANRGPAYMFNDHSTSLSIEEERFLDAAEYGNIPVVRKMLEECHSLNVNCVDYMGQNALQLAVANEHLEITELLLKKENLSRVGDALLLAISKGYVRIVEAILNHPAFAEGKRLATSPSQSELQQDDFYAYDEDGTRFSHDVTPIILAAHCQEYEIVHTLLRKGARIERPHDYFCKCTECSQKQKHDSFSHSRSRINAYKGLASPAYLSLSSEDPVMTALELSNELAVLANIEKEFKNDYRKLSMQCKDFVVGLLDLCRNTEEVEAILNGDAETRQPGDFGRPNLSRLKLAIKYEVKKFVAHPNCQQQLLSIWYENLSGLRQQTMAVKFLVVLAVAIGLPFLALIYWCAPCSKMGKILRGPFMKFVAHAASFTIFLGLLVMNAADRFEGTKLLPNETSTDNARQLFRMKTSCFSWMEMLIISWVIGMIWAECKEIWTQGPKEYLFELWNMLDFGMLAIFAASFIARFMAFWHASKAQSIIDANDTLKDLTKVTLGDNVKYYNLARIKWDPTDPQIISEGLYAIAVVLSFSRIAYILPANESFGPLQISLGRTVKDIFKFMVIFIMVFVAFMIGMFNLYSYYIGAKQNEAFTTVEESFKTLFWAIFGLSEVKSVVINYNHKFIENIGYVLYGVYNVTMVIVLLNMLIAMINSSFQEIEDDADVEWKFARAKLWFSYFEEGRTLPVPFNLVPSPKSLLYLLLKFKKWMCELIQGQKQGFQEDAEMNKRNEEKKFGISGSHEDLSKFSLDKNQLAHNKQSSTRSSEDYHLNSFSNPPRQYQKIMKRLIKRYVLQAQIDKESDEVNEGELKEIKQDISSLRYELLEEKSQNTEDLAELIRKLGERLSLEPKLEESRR
TRPC4 block = inhibitors of mouse TRPC4 channel, primary screen, Fluo4 calcium, HEK293 TRPC4beta/mu-opioid cells. DAMGO-evoked Fluo4 calcium flux; active compounds read low. B-score at 10 µM. 300,000 tested, 0.39% active. AID 2247, 2010;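 active means B-score over 3 SD under the library average, no early fluorescence shift, positive overall ratio signal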
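Assay system: HEK293 cells with stable TRPC4beta plus mu-opioid receptor expression. Dosing: single dose. Measured by: Fluo4 Ca2+ flux fluorescence. Also added: DAMGO in two steps, submaximal then maximal. Read-out: B score from integrated Fluo4 fluorescence ratio.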
TRPC6 activator = mouse TRPC6 channel activators, primary screen, cell-based, HEK293, membrane potential dye; 310,000 tested, 0.13% active; B-score at 10 µM; HEK293-TRPC6 membrane potential dye fluorescence; active compounds read high;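 active means B-score of the integrated fluorescence ratio above library mean plus 3 SD, and starting fluorescence ratio within library mean plus 5 SD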;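 further: higher score means more depolarization so channel activation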
TRPC4 act = activators of mouse TRPC4 channel, primary screen, Fluo4 calcium, HEK293 TRPC4beta/mu-opioid cells | Short transient receptor potential channel 4 (Mus musculus), Q9QUQ5 | Fluo4 calcium fluorescence; active compounds read high | B-score at 10 µM | 310,000 tested, 0.49% active | AID 2237, 2010;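 active means B-score above 5 SD of library B-scores, and initial fluorescence ratio not above library mean plus 5 SD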;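 further: positive B-score marks a calcium rise read as TRPC4 activation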
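System: HEK293 cells stably co-expressing mouse TRPC4beta and mu-opioid receptor; Schedule: Fluo4 dye loading 45 min at room temperature, 110 s recording; Detection: Fluo4 fluorescence, kinetic; Evaluation: B-scored integrated calcium fluorescence ratio; Controls: buffer (low) and maximal DAMGO (high).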
TRPC4 PAM = positive allosteric modulators of TRPC4, primary screen, cell-based, mouse TRPC4beta, HEK293 mu-opioid, Fluo-4 calcium; AID 2227, 2009; 310,000 tested, 0.42% active; DAMGO EC20, Fluo-4 Ca2+ flux; active compounds read high; B-score at 10 µM; Short transient receptor potential channel 4 (Mus musculus), Q9QUQ5;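 active means B-score of calcium response area above 5 SD of library B-scores, with initial fluorescence ratio within 5 SD of library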
TRPC4 sel inh 2 = second selectivity test of TRPC6 inhibitors: effect on mouse TRPC4. shares compounds with TRPC6 inh. HEK293 TRPC4/MOR, membrane potential dye fluorescence; channel activated by saturating DAMGO dose. inhibition, % at 10 µM. 920 tested, 42% active. AID 2776;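 active means compounds whose fluorescence signal differed from control wells by over 3 SD, either direction, in both duplicate plates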
TRPC4 spec = mouse TRPC4 modulation by TRPC6 hits, confirmation, selectivity assay for TRPC6 inhibitor project, cell-based, HEK293 TRPC4/mu-opioid, membrane potential dye. shares compounds with TRPC6 inh. 920 tested, 61% active. activity change, negative = inhibition, % at 10 µM. membrane potential fluorescence;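 active means rise or fall in signal beyond 3 SD of buffer-only wells in both replicate plates, either sign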;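 further: integrated kinetic ratio of fluorescence range over baseline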
HEK293 MPD ctr 2-1 = nonspecific membrane potential effects, parental HEK293, confirmation, counter-screen for TRPC6 inhibitor project, cell-based, second counter screen; shares compounds with TRPC6 inh; parental HEK293 membrane potential dye fluorescence; maximal acetylcholine challenge after compound addition; signal change vs control, % at 10 µM; 920 tested, 31% active; AID 2779, 2010;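 active means membrane potential signal moving either way by over 3 SD of the maximum-effect control, in both duplicate plates, meaning non-specific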
HEK293 MPD ctr-1 = membrane potential modulation in parental HEK293, confirmation, counter-screen for TRPC6 inhibitor project, cell-based; 920 tested, 60% active; shares compounds with TRPC6 inh; parental HEK293 membrane potential dye fluorescence; membrane potential signal change, % at 10 µM;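 active means membrane potential signal shifting up or down by more than 3 SD of buffer-only wells, on both duplicate plates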
HEK293 MPD ctr-2 = parental HEK293 membrane potential modulation, confirmation, counter-screen for TRPC6 modulator project, cell-based. membrane potential signal change, % at 10 µM. 2,400 tested, 51% active. membrane potential dye fluorescence. shares compounds with TRPC6 inh;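 active means membrane potential signal moves up or down beyond 5 SD from buffer-only wells, on both duplicate plates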
HEK293 MPD ctr 2-2 = parental HEK293 nonspecific activity of TRPC6 modulators, second screen; shares compounds with TRPC6 inh; membrane potential dye fluorescence; after compound, maximal acetylcholine stimulation; inhibition, % at 10 µM; 2,400 tested, 14% active;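 active means membrane potential signal drops by more than 5 SD from the mean control signal, in both duplicate plates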
TRPC4 ctr mod = TRPC4 modulation by TRPC6 hit compounds, confirmation, selectivity assay for TRPC6 modulator project, cell-based, HEK293 TRPC4/mu-opioid, membrane potential dye, mouse | shares compounds with TRPC6 inh | membrane potential fluorescence | percent change from control (negative = decrease, positive = increase), % at 10 µM | 2,400 tested, 69% active;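 active means membrane potential signal moved up or down beyond 5 SD of buffer control wells, in both duplicate plates, actives on both sides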
TRPC4/MOR inh 2 = mouse TRPC4 off-target activity of TRPC6 modulators, second screen | shares compounds with TRPC6 inh | HEK293 TRPC4/mu-opioid, membrane potential dye fluorescence; stimulated with maximal-effect DAMGO | inhibition, % at 10 µM | 2,400 tested, 55% active | AID 488928;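 active means drop in membrane potential signal beyond 5 SD of the control wells in both duplicate plates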;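 further: TRPC4 counter screen for TRPC6 hits run under conditions tuned for TRPC6 not TRPC4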
TRPC6 block conf = mouse TRPC6 channel inhibitors, confirmation, HEK293 cells, membrane potential dye, duplicate; shares compounds with TRPC6 inh; ACh-evoked depolarization; inhibition, % at 10 µM; 3,300 tested, 43% active; AID 488960, 2010;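 active means fluorescence ratio falls more than 5 SD below the full-stimulation control mean, in both duplicate runs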;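 further: integrated fluorescence ratio of peak minus minimum over baseline after agonist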
TRPC6 act confirm = mouse TRPC6 channel activators, confirmation, HEK293 cells, membrane potential dye, duplicate. shares compounds with TRPC6 inh. HEK293-TRPC6 membrane potential dye fluorescence, FDSS. activation, % at 10 µM. 2,800 tested, 11% active. AID 488961, 2010;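 active means ratio signal rise beyond 5 SD above unstimulated control wells' mean, seen in both duplicate runs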
Numbers stand for hits; - = inactive; . = not tested or not shown; + = active, no number. In the library only some 2.3% were active in any assay of this set; here they are far more common.

SMILES	TRPC6 inh	TRPC4 block	TRPC6 activator	TRPC4 act	TRPC4 PAM	HEK293 MPD ctr-2	HEK293 MPD ctr 2-2	TRPC4 ctr mod	TRPC4/MOR inh 2	TRPC6 block conf	TRPC6 act confirm	others
C#CCn1cnc2c(oc3ccccc32)c1=O	-5	-	-	-	-	-	-	-	-	-	-
COC(=O)C1CCN(C(=O)COC(=O)c2cccc(NS(=O)(=O)c3ccccc3)c2)CC1	-	-	-	-	-	.	.	.	.	.	.
COc1ccc(Cl)cc1C(=O)CSc1nc(N)cc(N)n1	-8.5	-	13	-	-	-	-	-	-	72%	173%
Nc1cccc2nc3ccccc3cc12	-7.2	-	-	-	-	.	.	.	.	83%	-	TRPC4 sel inh 2=23%;TRPC4 spec=-36%;HEK293 MPD ctr 2-1=18%;HEK293 MPD ctr-1=-413%
COCCn1c(=N)c(C(=O)NCCc2ccccc2)cc2c(=O)n3cccc(C)c3nc21	-	-	-	-	-	.	.	.	.	.	.
CCOc1ccc(-n2c(SCC(N)=O)nc3sc4c(c3c2=O)CCN(C)C4)cc1	-	-	-	-	-	.	.	.	.	.	.
Cc1ccc(OC(C)C(=O)N2CC(=O)Nc3ccccc32)cc1 (stereo not given)	-	-	14.9	-	-	-	-	-	-	.	136.0%
Cc1ccccc1C(=O)NNC(=O)CSc1nc(-c2ccccc2)cc(=O)[nH]1	-	-	-	-	-	.	.	.	.	.	.
CCSc1nnc(NC(=O)CCc2ccc(OC)cc2)s1	-	-	-	-	-	.	.	.	.	.	.
c1ccc(-c2nc3ccccc3[nH]2)nc1	-	-	-	-	-	.	.	.	.	.	.
CCN1CC2=C(OC(N)=C(C#N)C2c2ccccc2)/C(=C\c2ccccc2)C1 (stereo not given)	-	-	-	-	-	.	.	.	.	.	.
Cc1cc(=O)n2c3ccccc3n(CC(O)CN3CCCC3)c2c1C#N (stereo not given)	-7.97	-	-	-	-	.	.	.	.	52.6%	-	TRPC4 sel inh 2=68.5%;TRPC4 spec=-19.1%;HEK293 MPD ctr 2-1=-;HEK293 MPD ctr-1=-280.5%
Cc1ccccc1CC(=O)Nc1sc(C(C)C)cc1C(=O)N1CCOCC1	-	-	-	-	-	.	.	.	.	.	.
CC(C)(C)C(=O)/C=c1\s/c(=C\c2ccc(-c3ccc([N+](=O)[O-])cc3)o2)c(=O)n1CC(=O)NC(N)=O	-	-	57	62	21	+	-	348%	-	-	418%
Cc1ccc(N2CC(O)(c3cccs3)[N+]3=C2CCCC3)cc1 (stereo not given)	-5.2	-	-	-	-	104%	-	16%	38%	-	.
Cc1ccc(Nc2nc(N)c([N+](=O)[O-])c(N3CCOCC3)n2)cc1	-	-	-	-	-	.	.	.	.	.	.
CCCCNC(=O)C1(NC(=O)Nc2ccc(C)cc2)CCCCC1	-	-	-	-	-	.	.	.	.	.	.
CCOc1cc(C(=O)N(CC)CC(=O)Nc2c(F)cccc2F)ccc1OCC(=O)N1CCCCC1	-	-	-	-	-	.	.	.	.	.	.
Cc1ccc(NC(=O)CN(C)C(=O)Cn2ccsc2=N)cc1	-	-	-	-	-	.	.	.	.	.	.
Cc1ccc(SCCC(=O)NCCSCc2ccco2)cc1	-	-	-	-	-	.	.	.	.	.	.
CN(C)C=Nc1c(Br)cc(Br)c2nonc12	-	-	25	-	-	984%	-	136%	-	-	190%
O=Cc1cc(Cl)ccc1OCCN1CCC(Cc2ccccc2)CC1	-	-	-	-	-	.	.	.	.	.	.
O=c1cc(-c2ccccc2)[nH]n1-c1ccc([N+](=O)[O-])cc1	-7.9	-	-	-	-	.	.	.	.	66%	-	TRPC4 sel inh 2=-;TRPC4 spec=12%;HEK293 MPD ctr 2-1=-;HEK293 MPD ctr-1=5.7%
C[C@]12CCC[C@H](O1)c1c(cc3c(c1O)C(=O)c1c(O)cc(O)cc1C3=O)O2	-	-	13	-	-	274%	-	58%	-	-	91%
Nc1c2c(nc3ccn(-c4ccccc4)c(=O)c13)CCCCC2	-5.36	-	-	-	-	-151.0%	-	-28.5%	37.5%	-	-
COc1cc(/C=C/C(=O)OCC(=O)Nc2c(C)n(C)n(-c3ccccc3)c2=O)ccc1O	-	-	-	-	-	.	.	.	.	.	.
CCOC(=O)CCn1nc(-c2ccc(C)cc2)c2ccccc2c1=O	-5.5	-	-	-	-	180%	-	42%	-	54%	.
Cc1cc(C)nc(/N=C(\N)N2CCc3ccccc32)n1	-6.4	-	-	-	-	-	-	-12%	46%	-	-

Screening data: PubChem, Johns Hopkins Ion Channel Center
